Source: ChEMBL document CHEMBL1124794, “Synthesis, chemistry, and antineoplastic activity of alpha-halopyridinium salts: potential pyridone prodrugs of acylated vinylogous carbinolamine tumor inhibitors” (J Med Chem, 1990)
Values joined by “and” are separate entries in the source; they are usually repeats but may differ in a detail not shown here. Equal entries are not always repeated. Values belong to the molecule of their own block, whether it stands above or below them.

How the values were obtained:
L1210 [1] = assay: In vivo activity against murine L1210 tumor system at the dose of 100 mg/kg, activity expressed as body weight difference; T-C; type: functional, Mus musculus
How it was run: (§1)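 L1210 lymphocytic leukemia: ascitic fluid with ca. 10^6 cells injected ip into CD2F1 mice. Dosing started 24 h after inoculation and was repeated daily for five doses in total, from solutions or suspensions made fresh each day. Toxicity day survivors were scored on day 5. Body weight difference is day 5 minus day 1. %T/C is based on median survival time versus controls.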

[2] = Effect of pH on carbamate hydrolysis in 0.05 M buffer concentration at the pH 10.0, 25 degree C.; type: ADME
How it was run: (§2)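 Bis-carbamate in acetonitrile–water (1:1; buffer added to a 0.5 mg/mL acetonitrile solution), 0.05 M buffer, ionic strength 0.136 (KCl), 25 ± 0.1 °C. Buffers: phosphate pH 2.0; citrate pH 3.0–3.5; succinate pH 4.0; acetate pH 5.0; phosphate pH 6.0–8.0; borate pH 9.0; carbonate pH 10.0. HPLC bis-carbamate peak-area loss, ln(area0/areat) vs time slope = kobs. Duplicates averaged.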

L1210 [3] = assay: In vivo activity against murine L1210 tumor system at the dose of 100 mg/kg, activity expressed as %T/C.; type: functional, Mus musculus
How it was run: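 CD2F1 mice received ca. 10^6 L1210 cells in ascitic fluid ip. Treatment started 24 h after inoculation and was given daily for five doses in total. %T/C compares median survival time of treated and control animals.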

L1210 [4] = assay: In vivo activity against murine L1210 tumor system at the dose of 100 mg/kg, activity expressed as TDS; 6/6; type: functional, Mus musculus; how it was run: as §1
[5] = Effect of pH on carbamate hydrolysis in 0.05 M buffer concentration at the pH 5.0, 25 degree C.; type: ADME; how it was run: as §2
[6] = Effect of phosphate buffer on carbamate hydrolysis in acetonitrile-water at the concentration of 0.05 M on pH 7.4, 25 degree C.
How it was run: (§3)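 Bis-carbamate in acetonitrile–water (1:1), 25 ± 0.1 °C. Citrate buffer at pH 3.0 or phosphate buffer at pH 7.4, at 0.01, 0.025 or 0.05 M, ionic strength 0.136 (KCl). Kinetics followed by HPLC as the decrease in bis-carbamate peak area. The regression slope of ln(area0/areat) vs time gave pseudo-first-order kobs. Duplicates averaged.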

[7] = In vivo activity against murine M5076 tumor system at the dose of 36 mg/kg, activity expressed as TDS; 10/10; type: functional, Mus musculus
How it was run: (§4)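 M5076: ascitic fluid with ca. 10^6 cells inoculated ip into CD2F1 mice. Dosing started 24 h after inoculation and was then given every 4 days for four doses in total, from solutions or suspensions made fresh each day. Toxicity day survivors were scored on day 5. Body weight difference is day 14 minus day 1. %T/C is based on median survival time versus controls.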

[8] = In vivo activity against murine M5076 tumor system at the dose of 100 mg/kg, activity expressed as body weight difference; T-C; type: functional, Mus musculus; how it was run: as §4
[9] = Effect of phosphate buffer on carbamate hydrolysis in acetonitrile-water at the concentration of 0.01 M on pH 3.0, 25 degree C.; type: ADME; conditions: in the assay text read “citrate buffer” for “phosphate buffer”; how it was run: as §3
L1210 [10] = assay: In vivo activity against murine L1210 tumor system at the dose of 21.6 mg/kg, activity expressed as KE; type: functional, Mus musculus; how it was run: as §1
[11] = In vivo activity against murine M5076 tumor system at the dose of 36 mg/kg, activity expressed as body weight difference; T-C; type: functional, Mus musculus; how it was run: as §4
L1210 [12] = assay: In vivo activity against murine L1210 tumor system at the dose of 166.7 mg/kg, activity expressed as %T/C.; type: functional, Mus musculus; how it was run: as §1
[13] = Effect of pH on carbamate hydrolysis in 0.05 M buffer concentration at the pH 7.4, 25 degree C.; type: ADME; how it was run: as §2
[14] = In vivo activity against murine M5076 tumor system at the dose of 21.6 mg/kg, activity expressed as KE; type: functional, Mus musculus; how it was run: as §4
L1210 [15] = assay: In vivo activity against murine L1210 tumor system at the dose of mg/kg, activity expressed as %T/C.; type: functional, Mus musculus; how it was run: as §1
L1210 [16] = assay: In vivo activity against murine L1210 tumor system at the dose of 166.7 mg/kg, activity expressed as KE; type: functional, Mus musculus; how it was run: as §1
P388 [17] = assay: In vivo activity against P388 Lymphocytic Leukemia in CD2F1 mice at the dose of 50 mg/kg, activity expressed as body weight difference; T-C; type: functional, Mus musculus
How it was run: (§5)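 CD2F1 mice were inoculated with ascitic fluid holding ca. 10^6 P388 cells. Drug was given daily from 24 h after inoculation, from solutions or suspensions made fresh each day, some as a saline suspension. TDS is survivors/initial animals on day 5. BWD is body weight on day 5 minus day 1. %T/C compares median survival of treated and control mice.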

[18] = In vivo activity against murine M5076 tumor system at the dose of 21.6 mg/kg, activity expressed as TDS; 10/10; type: functional, Mus musculus; how it was run: as §4
[19] = Half life at the pH 6.5; type: ADME; conditions: buffer
P388 [20] = assay: In vivo activity against P388 Lymphocytic Leukemia in CD2F1 mice at the dose of 100 mg/kg, activity expressed as TDS; 1/6; type: functional, Mus musculus; how it was run: as §5
[21] = Half life at the buffer concentration of 0.10 M.; type: ADME
How it was run: (§6)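 α-Fluoropyridinium hydrolysis to pyridone in phosphate buffer at 0.02, 0.05 or 0.10 M, pH 6.5 or 8.0, ionic strength […] °C. Pyridinium UV absorbance maximum followed with time to give pseudo-first-order kobs and half-life.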

L1210 [22] = assay: In vivo activity against murine L1210 tumor system at the dose of 50 mg/kg, activity expressed as %T/C.; type: functional, Mus musculus; how it was run: as §1
MX1 [23] = assay: In vivo activity against murine MX-1 tumor system at the dose of 37.5 mg/kg, activity expressed as TDS; 4/6; type: functional, Mus musculus
[24] = In vivo activity against murine M5076 tumor system at the dose of 100 mg/kg, activity expressed as TDS; 6/10; type: functional, Mus musculus; how it was run: as §4
MX1 [25] = assay: In vivo activity against murine MX-1 tumor system at the dose of 75 mg/kg, activity expressed as body weight difference.; type: functional, Mus musculus
L1210 [26] = assay: In vivo activity against murine L1210 tumor system at the dose of 25 mg/kg, activity expressed as %T/C.; type: functional, Mus musculus; how it was run: as §1
[27] = Half life at the ionic strength 0.50 M NaCl; type: ADME
How it was run: (§7)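 Pyridinium salt in 0.02 M phosphate buffer, pH 7.4, 25 °C, with NaCl varied 0.10–1.0 M. Loss of the pyridinium chromophore's UV absorbance maximum (conversion to pyridone) followed over time. Pseudo-first-order kobs and half-life derived from that decay.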

[28] = Half life at the ionic strength 1.0 M NaCl; type: ADME; how it was run: as §7
[29] = In vivo activity against murine M5076 tumor system at the dose of 25 mg/kg, activity expressed as %T/C.; type: functional, Mus musculus; how it was run: as §4
[30] = Effect of phosphate buffer concentration on the hydrolysis of alpha Fluoropyridinium Moity at the concentration of 0.02M, pH 6.5, 25 degree C.; type: ADME; how it was run: as §6
[31] = Effect of Ionic strength (0.10 M NaCl)on the hydrolysis of pyridinium Moity in 0.02 M buffer concentration, pH 7.4,25 degree C; type: ADME; how it was run: as §7
[32] = In vivo activity against murine M5076 tumor system at the dose of 25 mg/kg, activity expressed as KE; type: functional, Mus musculus; how it was run: as §4

K obs [2]: 0.0133 min⁻¹
K obs [5]: 0.0139 min⁻¹
K obs [9]: 0.0349 min⁻¹
K obs [13]: 0.013 min⁻¹
SMILES: CC(C)NC(=O)OCc1c(COC(=O)NC(C)C)c(-c2ccn(C)c(=O)c2)n2c1CCC2
BWD (L1210 [1]): -4.2 g
T/C (L1210 [3]): 146%
TDS (L1210 [4]): 6
k obs [6]: 0.000217 s⁻¹
TDS [7]: 10
BWD [8]: -1.3 g
KE (L1210 [10]): -0.86
BWD [11]: 1.8 g
T/C (L1210 [12]): 110%
KE [14]: -1.93
T/C (L1210 [15]): 135%
KE (L1210 [16]): -2.29
BWD (P388 [17]): -0.6 g
TDS [18]: 10

half-life [19]: 45.3 min
T1/2 [21]: 50.3 min and 19.25 min
half-life [27]: 63.2 min
half-life [28]: 99.1 min
K obs [30]: 0.0052 min⁻¹
K obs [31]: 0.024 min⁻¹
SMILES: CC(C)NC(=O)OCc1c(COC(=O)NC(C)C)c(-c2cc[n+](C)c(F)c2)n2c1CCC2.[I-]
TDS (P388 [20]): 1
T/C (L1210 [22]): 118%
TDS (MX1 [23]): 4
TDS [24]: 6
BWD (MX1 [25]): 0.2 g
T/C (L1210 [26]): 118%
T/C [29]: 104%
KE [32]: -1.98
